Assays:
fMet-Leu-Phe receptor = target: T1, fMet-Leu-Phe receptor (Homo sapiens, UniProt P21462); experiment: Inhibitory activity against human formylpeptide receptor (FPR) of human leukemia HL-60 cells; type: cell-based
T1 sequence (P21462 whole entry): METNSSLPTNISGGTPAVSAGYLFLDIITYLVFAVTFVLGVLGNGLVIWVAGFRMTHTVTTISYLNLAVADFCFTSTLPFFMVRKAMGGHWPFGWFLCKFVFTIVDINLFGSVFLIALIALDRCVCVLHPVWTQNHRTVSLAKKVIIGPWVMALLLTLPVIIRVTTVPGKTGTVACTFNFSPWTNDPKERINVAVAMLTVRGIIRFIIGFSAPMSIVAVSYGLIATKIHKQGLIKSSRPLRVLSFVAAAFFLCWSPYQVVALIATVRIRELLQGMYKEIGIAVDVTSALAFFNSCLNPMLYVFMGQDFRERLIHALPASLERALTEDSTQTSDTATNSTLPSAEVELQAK
Method in brief: (§1)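 HL-60 cells differentiated 48 h with 0.2 mM dibutyryl cAMP, washed, then treated with 5 μM cytochalasin B (5–10 min, 37 °C). Stimulated 10 min with 30 nM f-MLF. N-acetyl-β-D-glucosaminidase release read at 410 nm on p-nitrophenyl substrate after spontaneous-release subtraction. Duplicate wells; IC20/IC50 as mean ± SD of independent experiments.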

[1] = target: T2, fMet-Leu-Phe receptor (Homo sapiens) (UniProt P21462); experiment: Inhibitory activity against Human formylpeptide receptor (FPR) of human leukemia HL-60 cells; type: cell-based; method in brief: as §1
T2 sequence (whole entry): T1 sequence (P21462 whole entry)

| IC50 (fMet-Leu-Phe receptor; hl-60) [nM] | IC20 [1] [nM] | IC50 (fMet-Leu-Phe receptor) [nM] | SMILES |
| --- | --- | --- | --- |
| 5500 | 1500 | – | C/C=C/C[C@@H](C)[C@@H](O)C1NC(=O)[C@H](C(C)C)N(C)C(=O)[C@H](CC(C)C)N(C)C(=O)[C@H](CC(C)C)N(C)C(=O)[C@@H](C)NC(=O)[C@H](C)NC(=O)[C@@H](CC(C)C)N(C)C(=O)[C@@H](C(C)C)NC(=O)[C@@H](CC(C)C)N(C)C(=O)CN(C)C(=O)[C@H]([C@@H](C)O)NC1=O (some centres undefined) |
| > 10000 | 2000 | – | C/C=C/C[C@@H](C)[C@@H](O)C1NC(=O)[C@H](C(C)C)N(C)C(=O)[C@H](CC(C)C)N(C)C(=O)[C@H](CC(C)C)N(C)C(=O)[C@@H](C)NC(=O)[C@H](C)NC(=O)[C@@H](CC(C)C)N(C)C(=O)[C@@H](C(C)C)NC(=O)[C@@H](CC(C)C)N(C)C(=O)CN(C)C(=O)[C@H](C(C)C)NC1=O (some centres undefined) |
| 6450 | 1900 | – | C/C=C/C[C@@H](C)[C@@H](O)C1NC(=O)[C@H](C(C)C)N(C)C(=O)[C@H](CC(C)C)N(C)C(=O)[C@H](CC(C)C)N(C)C(=O)[C@@H](C)NC(=O)[C@H](C)NC(=O)[C@@H](CC(C)C)N(C)C(=O)[C@@H](C(C)C)NC(=O)[C@@H](CC(C)C)N(C)C(=O)CN(C)C(=O)[C@H](CC)NC1=O (some centres undefined) |
| 1570 | 290 | – | C/C=C/C[C@@H](C)[C@@H](O)[C@H]1C(=O)N[C@@H](CC)C(=O)N(C)CC(=O)N(C)[C@H](CC(C)C)C(=O)N[C@H](C(C)C)C(=O)N(C)[C@H](CC(C)C)C(=O)N[C@@H](C)C(=O)N[C@H](C)C(=O)N(C)[C@@H](CC(C)C)C(=O)N(C)[C@@H](CC(C)C)C(=O)N(C)[C@H]([C@H](C)CC)C(=O)N1C |
| – | – | > 10000 | CCCCCC[C@H]1C(=O)N[C@@H](CC)C(=O)N(C)CC(=O)N(C)[C@@H](CC(C)C)C(=O)N[C@@H](C(C)C)C(=O)N(C)[C@@H](CC(C)C)C(=O)N[C@@H](C)C(=O)N[C@H](C)C(=O)N(C)[C@@H](CC(C)C)C(=O)N(C)[C@@H](CC(C)C)C(=O)N(C)[C@@H](C(C)C)C(=O)N1C |
| – | – | > 10000 | C/C=C/C[C@@H](C)[C@@H](O)[C@H]1C(=O)N[C@@H](CCC)C(=O)N(C)CC(=O)N(C)[C@@H](CC(C)C)C(=O)N[C@@H](CC(C)C)C(=O)N(C)[C@@H](CC(C)C)C(=O)N[C@@H](C)C(=O)N[C@H](C)C(=O)N(C)[C@@H](CC(C)C)C(=O)N(C)[C@@H](CC(C)C)C(=O)N(C)[C@@H](C(C)C)C(=O)N1C |
| – | – | 6330 | CC[C@@H]1NC(=O)[C@H](CC2CCCCC2)N(C)C(=O)[C@H](C(C)C)N(C)C(=O)[C@H](CC(C)C)N(C)C(=O)[C@H](CC(C)C)N(C)C(=O)[C@@H](C)NC(=O)[C@H](C)NC(=O)[C@H](CC(C)C)N(C)C(=O)[C@H](C(C)C)NC(=O)[C@H](CC(C)C)N(C)C(=O)CN(C)C1=O |
| – | – | > 10000 | C/C=C/C[C@@H](C)[C@@H](O)[C@H]1C(=O)N[C@@H](CC)C(=O)N(C)CC(=O)N(C)[C@@H](CC(C)C)C(=O)N[C@@H](C(C)C)C(=O)N(C)[C@@H](CC(C)C)C(=O)N[C@@H](C)C(=O)N[C@H](C)C(=O)N(C)[C@@H](CC(C)C)C(=O)N(C)[C@@H](CC(C)C)C(=O)N[C@@H](C(C)C)C(=O)N1C |
| > 10000 | – | – | C/C=C/C[C@@H](C)[C@@H](O)[C@H]1C(=O)N[C@@H](CC)C(=O)N(C)CC(=O)N(C)[C@@H](CC(C)C)C(=O)N[C@@H](C(C)C)C(=O)N(C)[C@@H](CC(C)C)C(=O)N[C@@H](C)C(=O)N[C@H](C)C(=O)N(C)[C@@H](CC(C)C)C(=O)N(C)[C@@H](CC(C)C)C(=O)N(C)[C@@H]([C@@H](C)CC)C(=O)N1C |

| SMILES | IC50 (fMet-Leu-Phe receptor; hl-60) [nM] | IC20 [1] [nM] | IC50 (fMet-Leu-Phe receptor) [nM] |
| --- | --- | --- | --- |
| CC(C)C[C@@H]1NC(=O)[C@H](CC(C)C)N(C)C(=O)[C@@](O)(C(C)C)NC(=O)[C@H](C)NC(=O)[C@H](CC(C)C)N(C)C(=O)[C@H](CC(C)C)NC(=O)[C@H](CC(C)C)N(C)C(=O)CN(C)C(=O)[C@H]([C@@H](C)O)NC(=O)[C@H]([C@H](O)[C@H](C)C/C=C/CO)N(C)C(=O)[C@H](C(C)C)N(C)C1=O | – | – | 1480 |

From ChEMBL document CHEMBL1135620, “Cyclosporins: structure-activity relationships for the inhibition of the human FPR1 formylpeptide receptor” (J Med Chem, 2002)
